Test [1] can be described thus: inhibitors of TNFa-induced NFkB p65 translocation, primary screen, imaging, HUVEC, MLSMR starter and 10KST1 sets (AID 438;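 active means inhibition above 20% together with a positive visual image hit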;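 further: compound added about 3h40 before a 20 min TNFalpha stimulation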;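 on inhibition: signal is the nuclear over cytoplasmic p65 intensity ratio per well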). To be noted: HUVEC TNFa-induced p65 nuclear translocation; cell count: measured here: nuclei count (cytotoxicity indicator), at 2.08 µM; inhibition: at 2 µM, stronger effect = higher value, 0% TNFa-plus-vehicle, 100% no-TNFa wells.
Test [2] can be described thus: inhibitors of mutant huntingtin aggregation, primary screen, imaging, exon1htt(103Q)mCFP cells, high-content imaging (AID 483;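 active means visual image review flags a hit and inhibition of aggregation exceeds 20%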;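 further: compound exposure lasted 3 days before fixation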;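 on nuclei count: percent of the per-plate median nuclei count of sample wells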). To be noted: exon1htt(103Q)mCFP cell line, aggregate imaging, at 2 µM; inhibition of aggregation: stronger effect = higher value; nuclei count: measured here: cell count, toxicity.
The nature of test [3]: inhibitors of E-selectin induction by TNFa, primary screen, imaging, HUVEC, immunofluorescence, MLSMR starter and 10KST1 sets (AID 487;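 active means visually confirmed hit in the image check and inhibition above 20%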;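 on inhibition: signal is fraction of cell area covered by stained E-selectin grains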;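 on nuclei count: 100% = median nuclei count of all wells on the same plate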). The conditions noted are these: HUVEC TNFalpha-induced E-selectin immunofluorescence imaging, at 2 µM; inhibition: stronger effect = higher value; nuclei count: measured here: cell number, toxicity.
Test [4] concerns the target Voltage-gated potassium channel subunit beta-2 (Rattus norvegicus) (UniProt P62483). Description: KvBeta enzyme negative modulators, primary screen, biochemical, NADPH fluorescence (AID 622;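 active means fluorescence slope higher than the sample average by over 3 SD, cut at about -0.22 in these data, passing the limit was not always enough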;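 further: slope of raw intensity against log time taken from 70 to 1610 s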). To be noted: recombinant KvBeta, 4-cyanobenzaldehyde reduction, at 10 µM, stronger effect = higher value.
Test [5] has the same target. Description: KvBeta positive modulators, primary screen, biochemical, NADPH fluorescence (AID 623;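 active means NADPH fluorescence slope more negative than the mean of all samples by about 3 SD, 99.7% confidence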;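 further: fluorescence intensity change per second fitted from 20 to 320 s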). The conditions noted are these: Recombinant KvBeta, NADPH fluorescence decrease slope, 10 min; at 10 µM; stronger effect = lower value.
The target in test [6] is Muscarinic acetylcholine receptor M4 (Homo sapiens) (UniProt P08173). Description: compounds altering M4/GIRK thallium flux, either direction, primary screen, M4 allosteric agonist project, cell-based, HEK293 M4/GIRK, BTC-AM (AID 625;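 active means fluorescence slope after compound addition differing from the mean of all tested samples at 99.7% confidence, mostly higher but some lower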;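 further: thallium influx through GIRK channels coupled to M4 in HEK293 cells with BTC-AM dye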). To be noted: at 10 µM, actives lie on both sides. Put shortly:
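System: HEK293 cells with M4 receptor and GIRK channels | Incubation: Cells overnight at 37 °C, BTC-AM loading 1 h, reads 2 min total | Technique: Kinetic BTC-AM fluorescence sampled at 1 Hz, 10 s pre-addition baseline | Measure: Post-addition slope, 15–24 s, of baseline-normalized fluorescence | Control set: Carbachol positive, DMSO negative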

The nature of test [7]: inhibitors of Sendai virus-induced IRF3 signaling, primary screen, TLR/RLR signaling modifier project, cell-based, Sendai virus stimulus, luciferase, 10K MLSCN set (AID 602276).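 Further: firefly luciferase from ISG56 promoter only with Renilla not read in this screen; 0% = Sendai virus plus DMSO and 100% = medium plus DMSO without virus.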 The conditions noted are these: HEK293 RL24 IRF3 luciferase reporter, at 10 µM, stronger effect = higher value. For orientation: A reporter such as luciferase makes a cellular process visible.
A short description of test [8]: inhibitors of poly I:C-induced TLR3 signaling, primary screen, cell-based, poly I:C stimulus, luciferase, 10K MLSCN set (AID 602277;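 active means inhibition of the reporter signal at or above 50%; inactive means inhibition below 50%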). The conditions noted are these: HEK293-TLR3 RL24 IRF3 luciferase reporter, at 10 µM, stronger effect = higher value.

The structures appear in SMILES notation. Calls of active or inactive are those of the source.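 How the source made its calls, unless noted: active means inhibition at or above 50% at 10 µM; inactive means inhibition below 50%.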

Chain of Muscarinic acetylcholine receptor M4 (Homo sapiens) (P08173 whole entry, looked up): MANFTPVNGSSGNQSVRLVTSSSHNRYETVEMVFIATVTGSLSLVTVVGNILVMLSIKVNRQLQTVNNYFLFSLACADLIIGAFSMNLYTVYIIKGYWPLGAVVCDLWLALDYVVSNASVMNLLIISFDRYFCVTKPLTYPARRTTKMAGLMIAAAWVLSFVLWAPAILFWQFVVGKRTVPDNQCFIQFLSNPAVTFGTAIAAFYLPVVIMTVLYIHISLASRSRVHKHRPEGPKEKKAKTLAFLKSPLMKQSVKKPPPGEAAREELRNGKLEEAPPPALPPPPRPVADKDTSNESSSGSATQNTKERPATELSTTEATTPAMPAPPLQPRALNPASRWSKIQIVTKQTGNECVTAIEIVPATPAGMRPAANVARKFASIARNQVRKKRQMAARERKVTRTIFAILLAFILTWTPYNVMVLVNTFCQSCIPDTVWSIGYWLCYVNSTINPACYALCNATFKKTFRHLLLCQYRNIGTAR
Chain of Voltage-gated potassium channel subunit beta-2 (Rattus norvegicus) (P62483 whole entry, looked up): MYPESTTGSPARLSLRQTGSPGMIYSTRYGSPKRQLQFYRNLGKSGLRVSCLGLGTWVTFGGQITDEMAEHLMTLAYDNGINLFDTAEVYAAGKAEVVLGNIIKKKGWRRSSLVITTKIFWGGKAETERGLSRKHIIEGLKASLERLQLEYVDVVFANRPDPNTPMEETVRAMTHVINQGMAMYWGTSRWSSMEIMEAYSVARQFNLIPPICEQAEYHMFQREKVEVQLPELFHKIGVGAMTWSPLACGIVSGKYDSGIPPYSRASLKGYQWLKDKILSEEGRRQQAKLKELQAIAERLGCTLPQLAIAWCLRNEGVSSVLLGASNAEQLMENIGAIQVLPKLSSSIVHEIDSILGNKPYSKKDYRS

As a reminder, the inhibition is the drop in the measured response relative to a control, in per cent. For `CCC(=O)N1CCc2cc(OC)c(OC)cc2C1COc1ccc(C(=O)OC)cc1` (centres undefined), in test [1], the cell count is 767. Further, the inhibition is -20.4% (inactive) in test [1], 36.5% (inactive) in test [3], 23.8% (inactive) in test [7] and 6.29% (inactive) in test [8]. Besides, the inhibition of aggregation in test [2] is -5.1% (inactive). Further, the nuclei count in test [2] came out at 128%; in test [3] it was 108%. The fluorescence slope in test [4] was -0.543 (inactive); in test [6], 0.00388 (inactive). In test [5], the NADPH fluorescence slope was -2e-05 (inactive).

For `CC1=C(C#N)C(c2ccc3ncccc3c2)C(C#N)=C(C)N1`, the cell count in test [1] was determined as 641. Further, the inhibition was 1.7% (inactive) in test [1], -66.3% (inactive) in test [3], 5.74% (inactive) in test [7] and 5.72% (inactive) in test [8]. The inhibition of aggregation in test [2] was -43.5% (inactive). The nuclei count is 130% in test [2] and 110% in test [3]. The fluorescence slope in test [4] was -0.44 (inactive); in test [6], 0.0045 (inactive). Further, the NADPH fluorescence slope in test [5] was 1.3e-05 (inactive).

Consider `c1nnc(NC2=NCCCCC2)s1`, for which the cell count in test [1] is 630. For the same compound, the inhibition was -18.3% (inactive) in test [1], 33.9% (inactive) in test [3], -16.9% (inactive) in test [7] and -29.4% (inactive) in test [8]. In test [2], the inhibition of aggregation was 0.1% (inactive). In addition, the figures for the nuclei count in test [2] and in test [3] were 105% and 124%, respectively. Besides, the fluorescence slope in test [4] is -0.346 (inactive); in test [6], 0.00597 (inactive). In addition, the NADPH fluorescence slope in test [5] is -1.1e-05 (inactive).

With `Cc1cc2ncn(N)c2cc1C`, the cell count in test [1] amounted to 711. Further, the inhibition in test [1] is -25.9% (inactive); in test [3], -53.3% (inactive); in test [7], 17.6% (inactive); in test [8], 15.1% (inactive). In addition, in test [2], the inhibition of aggregation was -20.7% (inactive). The values for the nuclei count in test [2] and in test [3] were 108% and 118%, respectively. Besides, the fluorescence slope in test [4] is -0.224 (inactive); in test [6], 0.00519 (inactive). Also, the NADPH fluorescence slope in test [5] was -1e-05 (inactive).

As for `CC(=O)Nc1c(Cl)n(C(C)=O)c2ccccc12`, the cell count in test [1] came out at 432. Further, the inhibition in test [1] was -1% (inactive); in test [3], -3.8% (inactive); in test [7], 27.6% (inactive); in test [8] it was 21% (inactive). Moreover, the inhibition of aggregation in test [2] is -9.1% (inactive). Also, the nuclei count in test [2] was found to be 100%; in test [3], 103%. Further, the fluorescence slope in test [4] is -0.304 (inactive); in test [6] it was 0.00935 (inactive). Besides, the NADPH fluorescence slope in test [5] was -2.6e-05 (inactive).

Take `O=C(CCN1CCOCC1)Nc1ccc2c(c1)CCC2`: the cell count in test [1] came to 228. In addition, the inhibition in test [1] is 5.7% (inactive); in test [3], -83.8% (inactive); in test [7], 4.13% (inactive); in test [8], -9.22% (inactive). Moreover, the inhibition of aggregation in test [2] is 17.3% (inactive). The values for the nuclei count in test [2] and in test [3] were 74.9% and 140%, respectively. The fluorescence slope is -0.442 (inactive) in test [4] and 0.00437 (inactive) in test [6]. The NADPH fluorescence slope in test [5] was -5.3e-05 (inactive).

For `Cc1nc(NCc2ccccn2)c2ccccc2n1`, the cell count in test [1] was determined as 416. Also, the inhibition is -13.6% (inactive) in test [1], -49.1% (inactive) in test [3], 4.35% (inactive) in test [7] and -44.1% (inactive) in test [8]. The inhibition of aggregation in test [2] is 13% (inactive). The results for the nuclei count in test [2] and in test [3] were 69.7% and 121%, respectively. In addition, the fluorescence slope is -0.572 (inactive) in test [4] and 0.00634 (inactive) in test [6]. The NADPH fluorescence slope in test [5] is -4.7e-05 (inactive).

For `C=C(C)c1cccc(C(C)(C)NC(=O)Nc2ncccn2)c1`, the cell count in test [1] was 472. Besides, the inhibition is -4.3% (inactive) in test [1], -0.4% (inactive) in test [3], -42.4% (inactive) in test [7] and 98.6% (active) in test [8]. The inhibition of aggregation in test [2] is 1.6% (inactive). Moreover, the nuclei count in test [2] was 106%; in test [3], 99.6%. In addition, the results for the fluorescence slope in test [4] and in test [6] were -0.601 (inactive) and 0.00622 (inactive), respectively. Also, the NADPH fluorescence slope in test [5] is -1.1e-05 (inactive).

On to `N#C[C@@H]1[C@@H]2C(=O)N(c3ccc4c(c3)OCCO4)C(=O)[C@@H]2C2c3ccccc3C=CN21` (some centres undefined), for which the cell count in test [1] was 351. Besides, the inhibition in test [1] is 0.5% (inactive); in test [3], -62.1% (inactive); in test [7] it was -1.7% (inactive); in test [8] it was -13.1% (inactive). Further, in test [2], the inhibition of aggregation is 6.7% (inactive). For the same compound, the nuclei count worked out at 107% in test [2] and 106% in test [3]. The fluorescence slope in test [4] was -0.6 (inactive); in test [6] it was 0.00563 (inactive). In addition, in test [5], the NADPH fluorescence slope was -2.2e-05 (inactive).

As for `CCOc1cc(C)c(Cl)cc1S(=O)(=O)N(C)C`, the cell count in test [1] was 682. Moreover, the inhibition in test [1] is -14.7% (inactive); in test [3] it was -5.4% (inactive); in test [7] it was 20.4% (inactive); in test [8], 22.4% (inactive). The inhibition of aggregation in test [2] is -26.4% (inactive). Moreover, the nuclei count in test [2] worked out at 113%; in test [3], 99.4%. Further, the fluorescence slope in test [4] was -0.565 (inactive); in test [6], 0.00578 (inactive). Also, in test [5], the NADPH fluorescence slope is -5.1e-05 (inactive).

On to `O=C(Nc1ccccc1)c1ccc(NCC2CCCO2)c(S(=O)(=O)N2CCOCC2)c1` (centres undefined), for which the cell count in test [1] turned out to be 637. The inhibition in test [1] is -1.5% (inactive); in test [3], -99.7% (inactive); in test [7] it was 5.98% (inactive); in test [8], 15.7% (inactive). The inhibition of aggregation in test [2] is 0.8% (inactive). In addition, the nuclei count in test [2] worked out at 108%; in test [3], 98.8%. Besides, the fluorescence slope in test [4] was -0.453 (inactive); in test [6], 0.00503 (inactive). Further, in test [5], the NADPH fluorescence slope is 1.2e-05 (inactive).

With `COc1cc(OC)c(C(=O)Nc2ccc(N(C)C)cc2)cc1OC`, the cell count in test [1] is 369. Further, the inhibition is 5.2% (inactive) in test [1], -85.5% (inactive) in test [3], -79.1% (inactive) in test [7] and 99.1% (active) in test [8]. In addition, the inhibition of aggregation in test [2] was 7.1% (inactive). The nuclei count is 94% in test [2] and 116% in test [3]. Also, the values for the fluorescence slope in test [4] and in test [6] were -0.448 (inactive) and 0.00454 (inactive), respectively. In test [5], the NADPH fluorescence slope is -4.1e-05 (inactive).

Take `Cc1nc2ccccc2c2oc(C(=O)NCc3ccccn3)cc12`: the cell count in test [1] is 234. Besides, the inhibition in test [1] is -3.8% (inactive); in test [3] it was -75.8% (inactive); in test [7] it was -2.75% (inactive); in test [8], -16.5% (inactive). In addition, the inhibition of aggregation in test [2] is 17.9% (inactive). Moreover, the nuclei count was found to be 65.8% in test [2] and 102% in test [3]. In addition, the results for the fluorescence slope in test [4] and in test [6] were -0.397 (inactive) and 0.00573 (inactive), respectively. Also, the NADPH fluorescence slope in test [5] is 7.6e-05 (inactive).

As for `O=C(CCCCn1c(=O)[nH]c2ccsc2c1=O)NCc1cccnc1`, the cell count in test [1] was 684. In addition, the inhibition in test [1] is -1% (inactive); in test [3], 3.5% (inactive); in test [7], 17% (inactive); in test [8], 15.3% (inactive). Also, the inhibition of aggregation in test [2] is 5% (inactive). For the same compound, the nuclei count in test [2] was 99.7%; in test [3], 119%. In addition, the fluorescence slope was -0.46 (inactive) in test [4] and 0.00456 (inactive) in test [6]. The NADPH fluorescence slope in test [5] is -5.1e-05 (inactive).

The values are drawn from PubChem BioAssay.
